Source: PubChem BioAssay AID2237 (Johns Hopkins Ion Channel Center, 2010)
Out of some 310,000 compounds screened, about 1,500 (0.48%) were called active.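 How the source made its calls: active means B-score above 5 SD of library B-scores, and initial fluorescence ratio not above library mean plus 5 SD; inactive means the rest.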 For the sample, actives were picked, then their nearest neighbours and some compounds at random.

target: Short transient receptor potential channel 4 (Mus musculus) (UniProt Q9QUQ5); experiment: activators of mouse TRPC4 channel, primary screen, Fluo4 calcium, HEK293 TRPC4beta/mu-opioid cells (AID 2237); conditions: Fluo4 calcium fluorescence, at 10 µM; stronger effect = higher value;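 on B-score: positive B-score marks a calcium rise read as TRPC4 activation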
Sequence (Q9QUQ5 whole entry, looked up): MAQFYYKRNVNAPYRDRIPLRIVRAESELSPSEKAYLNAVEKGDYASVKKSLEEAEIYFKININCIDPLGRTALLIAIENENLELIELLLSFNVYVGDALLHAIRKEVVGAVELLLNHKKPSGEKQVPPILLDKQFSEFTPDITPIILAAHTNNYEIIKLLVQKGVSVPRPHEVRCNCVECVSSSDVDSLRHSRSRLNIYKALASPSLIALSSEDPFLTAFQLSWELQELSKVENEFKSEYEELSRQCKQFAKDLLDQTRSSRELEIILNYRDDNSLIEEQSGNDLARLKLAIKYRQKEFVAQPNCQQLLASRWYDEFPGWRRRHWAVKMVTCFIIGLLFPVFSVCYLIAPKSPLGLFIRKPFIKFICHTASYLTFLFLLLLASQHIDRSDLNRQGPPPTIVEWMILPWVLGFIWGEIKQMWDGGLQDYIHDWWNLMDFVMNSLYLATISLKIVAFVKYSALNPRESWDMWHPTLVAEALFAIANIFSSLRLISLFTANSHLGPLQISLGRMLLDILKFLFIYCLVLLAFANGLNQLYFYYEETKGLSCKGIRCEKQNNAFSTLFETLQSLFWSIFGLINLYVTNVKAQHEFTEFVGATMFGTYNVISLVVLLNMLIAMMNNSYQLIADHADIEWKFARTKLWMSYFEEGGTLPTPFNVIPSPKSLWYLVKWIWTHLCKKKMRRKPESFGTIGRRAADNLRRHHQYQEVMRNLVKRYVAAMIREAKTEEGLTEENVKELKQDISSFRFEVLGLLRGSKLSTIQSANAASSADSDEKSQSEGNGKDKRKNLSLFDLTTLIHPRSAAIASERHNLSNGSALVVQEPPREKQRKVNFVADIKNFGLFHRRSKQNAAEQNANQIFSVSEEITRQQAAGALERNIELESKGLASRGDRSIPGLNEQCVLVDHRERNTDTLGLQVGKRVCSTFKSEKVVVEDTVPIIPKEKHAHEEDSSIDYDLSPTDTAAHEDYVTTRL
Procedure, shortened: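 Assay system – TRPC4beta and mu-opioid receptor HEK293 stable cells · Measured by – Fluo4 fluorescence, kinetic · Schedule – dye loading 45 min room temperature, 110 s kinetic read · Read-out – B-scored integrated calcium fluorescence ratio · Controls – buffer and maximal DAMGO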

Question: `Cc1nc2ccccn2c1P(=S)(N1CCCCC1)N1CCCCC1` was tested. Which B-score did it give?
Answer: The B-score was 87 (active).

Question: How did the B-score turn out when `COc1ccc(CNCCc2c[nH]c3ccccc23)cc1OC` was run?
Answer: Its B-score is 88 (active).

Question: Which B-score does the source give for `c1cncc(CNCCc2c[nH]c3ccccc23)c1` here?
Answer: The B-score was “inactive”.

Question: With `CSc1ccc(C(=O)C2CCCN(Cc3ccn[nH]3)C2)cc1` (stereo not given) as the compound, how does the B-score read?
Answer: Its B-score is 52 (active).

Question: For `Cc1ccc(Cn2nnnc2CN2CCC(n3nnc4ccccc43)CC2)cc1`, which B-score is on record?
Answer: Its B-score is “inactive”.

Question: `CC(=NC1CCN(Cc2ccccc2)CC1)c1c(O)n(C)c(=O)n(C)c1=O` was tested. Which B-score did it give?
Answer: Its B-score is “inactive”.

Question: `CC1C2Cn3c(nc4ccccc43)C1N(C)O2` (stereo not given) was tested. Which B-score did it give?
Answer: The B-score was “inactive”.

Question: `CCCCC(=O)N/N=C/c1c(O)n(CC)c(=S)n(CC)c1=O` was tested. Which B-score did it give?
Answer: Its B-score is 103 (active).

Question: How did the B-score turn out when `CCC1(C)CC(CCNCc2ccc(N(C)C)cc2)(c2ccc(F)cc2)CCO1` (stereo not given) was run?
Answer: The B-score was 114 (active).

Question: Which B-score does the source give for `c1ccc(CCN2CCC3(CC2)OCCO3)cc1` here?
Answer: The B-score was “inactive”.

Question: With `O=C(c1cc2nc(-c3ccccc3)cc(-c3ccccc3)n2n1)N1CCC2(CC1)OCCO2` as the compound, how does the B-score read?
Answer: The B-score was “inactive”.

Question: `COc1cc(OC)cc(C2(C#N)CCN(C)CC2)c1` was tested. Which B-score did it give?
Answer: Its B-score is “inactive”.

Question: For `C[N+]1(C)CCOC(O)(c2ccc(-c3ccc(C4(O)C[N+](C)(C)CCO4)cc3)cc2)C1` (stereo not given), which B-score is on record?
Answer: The B-score was “inactive”.

Question: How did the B-score turn out when `CCN1CCN(c2nc3c(c(=O)[nH]2)CCC3)CC1` was run?
Answer: The B-score was “inactive”.

Question: With `C=CCN1C(=O)C2(C(C(=O)OCC)=C(N)Oc3c2c(=O)oc2ccccc32)c2ccccc21` (stereo not given) as the compound, how does the B-score read?
Answer: Its B-score is “inactive”.

Question: How did the B-score turn out when `COC(=O)C1=C(c2cc3ccccc3s2)C[C@@H]2CC[C@H]1N2C(=O)NCCO` was run?
Answer: The B-score was 72 (active).

Question: For `O=c1c2ccccc2nc(-c2ccc(Cl)cc2Cl)n1-c1ccncc1`, which B-score is on record?
Answer: The B-score was “inactive”.

Question: Which B-score does the source give for `CCN(CC)C(=O)c1ccc(NC(=O)c2cc(-n3cnnc3)ccc2Cl)cc1` here?
Answer: Its B-score is “inactive”.

Question: `c1ccc(CCNC2CCCCCC2)cc1` was tested. Which B-score did it give?
Answer: The B-score was “inactive”.

Question: For `COC(=O)C1=C(c2cc3ccccc3s2)C[C@@H]2CC[C@H]1N2C(=O)NC(C)C`, which B-score is on record?
Answer: The B-score was “inactive”.

Question: How did the B-score turn out when `CCCCC(=O)N/N=C/c1c(O)n(-c2ccccc2)c(=O)[nH]c1=O` was run?
Answer: The B-score was “inactive”.

Question: For `CCN(CC)CCOC(=O)c1cc2cc(COC)ccc2o1`, which B-score is on record?
Answer: Its B-score is “inactive”.

Question: `Cc1nc2ccccc2c(=O)n1-c1ccc(Cl)cc1Cl` was tested. Which B-score did it give?
Answer: Its B-score is “inactive”.

Question: Which B-score does the source give for `Cc1ccnc(-n2c(C)cc(/C=C3\C(=O)NC(=S)N(C)C3=O)c2C)c1` here?
Answer: Its B-score is “inactive”.

Question: With `O=C1NC(=O)C(C/C=C/c2ccccc2)C(=O)N1` as the compound, how does the B-score read?
Answer: The B-score was “inactive”.

Question: For `COC(=O)C1=C(c2ccccc2)C[C@@H]2CC[C@H]1N2C(=O)N1CCCCC1`, which B-score is on record?
Answer: The B-score was “inactive”.

Question: For `COC(=O)C1=C(c2cc3ccccc3s2)C[C@@H]2CC[C@H]1N2C(=O)NCc1cccc2ccccc12`, which B-score is on record?
Answer: Its B-score is “inactive”.

Question: With `COc1ccc2c(c1O)-c1cccc3c1[C@@H](C2)N(C)CC3` as the compound, how does the B-score read?
Answer: Its B-score is “inactive”.

Question: How did the B-score turn out when `Cn1c(C(=O)N2CCC(C(=O)N3CCC4(CC3)OCCO4)CC2)cc2sccc21` was run?
Answer: The B-score was “inactive”.

Question: For `CN(C)CCN(CC1CCCN(Cc2ccccc2F)C1)C(=O)Cc1ccc(F)c(F)c1` (stereo not given), which B-score is on record?
Answer: Its B-score is “inactive”.

Question: For `COc1ccc(C(=O)C2CCCN(Cc3ccc(C)s3)C2)cc1OC` (stereo not given), which B-score is on record?
Answer: The B-score was “inactive”.

Question: How did the B-score turn out when `Cc1ccc(CN2CCCC(C(=O)c3ccc4c(c3)OCO4)C2)cc1C` (stereo not given) was run?
Answer: The B-score was “inactive”.

Question: `COc1ccccc1N=C1SCCCN1C` was tested. Which B-score did it give?
Answer: The B-score was “inactive”.

Question: `C/C(=N/O)c1ccc2ccc3ccccc3c2c1` was tested. Which B-score did it give?
Answer: The B-score was “inactive”.

Question: For `c1ccc2sc(N3CCNCC3)nc2c1`, which B-score is on record?
Answer: The B-score was 173 (active).

Question: With `COc1ccc(CNCCc2ccc3c(c2)OCO3)c(OC)c1OC` as the compound, how does the B-score read?
Answer: The B-score was “inactive”.

Question: With `COc1ccc(N=Cc2c(O)n(C)c(=O)[nH]c2=O)cc1` as the compound, how does the B-score read?
Answer: The B-score was “inactive”.

Question: Which B-score does the source give for `CCCCC(=O)N/N=C/c1c(O)n(CCC2=CCCCC2)c(=O)[nH]c1=O` here?
Answer: The B-score was “inactive”.

Question: `N#Cc1ccc(Cn2cc(C(=O)c3ccco3)c3ccccc32)cc1` was tested. Which B-score did it give?
Answer: The B-score was “inactive”.

Question: How did the B-score turn out when `CC(=O)N(C1=NCCCS1)c1ccccc1F` was run?
Answer: Its B-score is 44 (active).

Question: How did the B-score turn out when `CC(=C1C(=O)c2ccccc2C1=O)N1CCN(CCN=Cc2c(O)n(C)c(=O)n(C)c2=O)CC1` was run?
Answer: Its B-score is “inactive”.

Question: Which B-score does the source give for `c1ccc2sc(C3CCCNC3)nc2c1` (stereo not given) here?
Answer: Its B-score is 159 (active).

Question: With `CCCCCCCCCCCCn1ccc(=N)cc1` as the compound, how does the B-score read?
Answer: Its B-score is “inactive”.

Question: For `CN(C)C(=O)Oc1ccc(NC(=O)N2CCOCC2)cc1`, which B-score is on record?
Answer: The B-score was “inactive”.

Question: For `COc1ccccc1C1=NCc2nnc(CSC)n2-c2ccc(Cl)cc21`, which B-score is on record?
Answer: The B-score was “inactive”.
